# From ChEMBL document CHEMBL1151756, “Design, synthesis, and biological evaluation of N-carboxyphenylpyrrole derivatives as potent HIV fusion inhibitors targeting gp41” (J Med Chem, 2008)
# pEC50, pIC50: −log10 of the molar value. Active and inactive are the calls of the source. The rule behind the calls is not given here.
# Key:
# [1] = system: Human immunodeficiency virus 1; assay: Antiviral activity against HIV1 3B in human MT2 cells assessed as inhibition of p24 antigen level after 4 days by ELISA; assay type: functional, organism-based; settings: Human immunodeficiency virus 1, 3B, MT2, 96 h
# How it was run: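 Medium then replaced without compound. Day 4 post-infection, supernatants lysed with 5% Triton X-100; p24 measured by sandwich ELISA with HIVIG capture, anti-p24 mAb, TMB, A450, and a recombinant p24 standard curve. Triplicates; EC50 calculated from percent inhibition.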
# [2] = system: MT2; assay: Cytotoxicity against human MT2 cells after 4 days by XTT assay; assay type: cell-based; settings: mt2, 96 h
# How it was run: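 XTT assay: MT-2 cells (5 × 10⁵/mL) incubated with compound at graded concentrations at 37 °C for 4 days. XTT (1 mg/mL) containing 0.02 μM PMS then added, and A450 read after 4 h. CC50 calculated.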
# [3] = Selectivity index, ratio of CC50 for human MT2 cells to EC50 for HIV1 3B; assay type: toxicity, cell-based; settings: read-out: Ratio CC50/EC50
# [4] = Inhibition of HIV1 3B gp41 six-helix bundle formation after 30 mins by sandwich ELISA
# [5] = system: Human immunodeficiency virus 1; assay: Antiviral activity against HIV1 3B in human MT2 cells assessed as reduction of virus-induced cytopathogenicity; assay type: functional, organism-based
Compound,pEC50 [1],CC50 [2] [µM],selectivity ratio [3],pIC50 [4],Activity [5]
Cc1ccc(C)n1-c1cccc(C(=O)O)c1,4.93,88.4,7.49,4.37,–
Cc1ccc(C)n1-c1ccc(S(N)(=O)=O)cc1,4.00,117,1.18,3.74,–
O=C(O)c1ccc(N2C(=O)CSC2=S)cc1,3.59,143,0.56,< 3.00,–
O=C(O)c1ccc(-n2cccc2)cc1,4.16,–,–,3.89,–
Cc1ccc(C)n1-c1cccc(-c2nnn[nH]2)c1,5.11,249,32.4,4.59,–
O=C(O)Cc1ccc(-n2cccc2)cc1,3.43,–,–,–,–
O=C(O)c1ccc(-c2noc(CO)n2)cc1,3.82,455,2.98,4.58,–
Cc1ccc(C)n1-c1ccc(O)c(C(=O)O)c1,6.16,133,–,4.43,Active
O=C(O)c1ccc(-n2cccc2)cc1O,4.09,443,5.42,4.15,–
COC(=O)c1ccc(-n2c(C)ccc2C)cc1O,4.23,88.9,1.5,3.54,–
COC(=O)c1ccc(-c2noc(CCl)n2)cc1,4.38,14.2,0.34,< 3.40,–
O=C(O)c1ccc(-c2noc(CCl)n2)cc1,5.41,64,16.4,< 3.38,–
Cc1ccc(C)n1-c1ccc(Cl)cc1C(=O)O,5.07,–,–,4.22,–
Cc1ccc(C)n1-c1ccc(C(=O)O)cc1,3.76,136,0.78,3.72,–
COC(=O)c1ccc(-n2cccc2)cc1O,4.45,379,10.7,–,–
O=C(O)c1ccc(-c2noc(C(F)(F)F)n2)cc1,5.51,82.2,26.9,3.65,–
O=C(O)c1cccc(N2C(=O)CSC2=S)c1,3.69,165,0.81,< 3.00,–
Cc1ccc(C)n1-c1ccc(Cl)c(C(=O)O)c1,5.82,211,139,4.10,–
COC(=O)c1ccc(-c2noc(CBr)n2)cc1,4.06,32.7,0.37,< 3.47,–
O=C(O)c1cccc(-c2noc(CCl)n2)c1,4.24,64.9,1.12,3.46,–

Compound,pEC50 [1],CC50 [2] [µM],selectivity ratio [3],pIC50 [4],Activity [5]
O=C(O)c1ccc(N2C(=O)C=CC2=O)cc1O,< 3.40,> 400,–,< 3.00,–
N#CSCc1nc(-c2ccc(C(=O)O)cc2)no1,4.17,383,5.64,3.75,–
Cc1ccc(C)n1-c1ccc(CC(=O)O)cc1,5.68,204,97.1,3.65,–
O=C(O)c1ccc(-c2noc(CBr)n2)cc1,3.90,81.9,0.64,< 3.45,–
O=C(O)c1cc(N2C(=O)CSC2=S)ccc1Cl,3.75,155,0.87,< 3.00,–
COC(=O)c1ccc(-c2noc(CSC#N)n2)cc1,4.96,43.7,3.99,3.77,–
O=C(O)c1cc(N2C(=O)CSC2=S)ccc1O,3.78,152,0.92,< 3.00,–
Nc1nnc(-c2ccc(C(=O)O)cc2)s1,< 3.40,> 400,–,< 3.00,–
O=C(O)c1cccc(-c2noc(C(F)(F)F)n2)c1,< 3.40,> 400,–,< 3.00,–
O=C(O)c1cc(-n2cccc2)ccc1O,5.02,–,–,4.31,–
O=C(O)c1ccc(Cn2cccc2)cc1,4.19,–,–,3.80,–
O=C1CSC(=S)N1c1ccc(O)cc1,4.45,84.9,2.38,< 3.00,–
O=C(O)c1cc(-n2cccc2)ccc1Cl,–,336,–,4.23,–
CCOC(=O)c1ccc(-c2noc(CO)n2)cc1,3.43,385,1.03,3.75,–
O=C(O)c1cccc(-n2cccc2)c1,4.35,302,6.74,3.68,–
O=C(O)c1ccc(N2C(=O)C=CC2=O)cc1,3.69,> 400,> 1.95,< 3.00,–
O=C1CSC(=S)N1c1cccc(C(F)(F)F)c1,3.94,85.4,0.74,< 3.00,–
COC(=O)c1ccc(N2C(=O)C=CC2=O)cc1O,4.40,66.2,1.68,4.00,–
c1cc(-c2nnn[nH]2)cc(-n2cccc2)c1,4.39,436,10.6,3.65,–
COc1ccc(N2C(=O)CSC2=S)cc1,4.20,89.6,1.41,< 3.00,–
